IC50 data for 59 molecules are collected here from ChEMBL document CHEMBL4316595, “Synthesis and structure-activity relationship studies of parthenolide derivatives as potential anti-triple negative breast cancer agents” (Eur J Med Chem, 2019).

pIC50: −log10 of the molar value. Bounds are passed on as bounds.

The test relates to MDA-MB-231. Kind of test: Antiproliferative activity against human MDA-MB-231 cells measured after 72 hrs by MTT assay. The class given is functional, cell-based. The settings on record: MDA-MB-231, 72 h. An outline of the steps: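 MTT antiproliferation assay on human breast cancer lines MDA-MB-231, SUM-159, MCF-7 and Bcap-37 and on mouse 4T1 breast cancer cells. IC50 values were taken from the MTT read-out. Adriamycin served as the positive control.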
Background: Formazan colour is commonly taken as a measure of viable cells.
Regarding `C=C1C(=O)O[C@H]2[C@H]1CC/C(COC(=O)/C=C/c1c(F)cccc1F)=C\CC[C@@]1(C)O[C@@H]21`, the pIC50 was 5.80. For `C=C1C(=O)O[C@H]2[C@H]1CC/C(COC(=O)/C=C/c1ccncc1)=C\CC[C@@]1(C)O[C@@H]21`, the pIC50 is 5.55.

On to `C=C1C(=O)O[C@H]2[C@H]1CC/C(COC(=O)/C(C#N)=C/c1cc(OC)ccc1OC)=C\CC[C@@]1(C)O[C@@H]21`, for which the pIC50 was 5.63. The value for `C=C1C(=O)O[C@H]2[C@H]1CC/C(COC(=O)/C=C/c1cccc(Br)c1)=C\CC[C@@]1(C)O[C@@H]21` was 5.79; that for `C=C1C(=O)O[C@H]2[C@H]1CC/C(COC(=O)/C(=C/c1cc(OC)ccc1OC)c1ccc(SC)cc1)=C\CC[C@@]1(C)O[C@@H]21` was 5.73; that for `C=C1C(=O)O[C@H]2[C@H]1CC/C(COC(=O)/C(=C/c1cc(OC)ccc1OC)c1ccc(OCC)cc1)=C\CC[C@@]1(C)O[C@@H]21` was 5.73. The value for `C=C1C(=O)O[C@H]2[C@H]1CC/C(COC(=O)/C=C/c1ccccc1C)=C\CC[C@@]1(C)O[C@@H]21` was 5.75; that for `C=C1C(=O)O[C@H]2[C@H]1CC/C(COC(=O)/C=C/c1ccccn1)=C\CC[C@@]1(C)O[C@@H]21` was 5.64; that for `C=C1C(=O)O[C@H]2[C@H]1CC/C(COC(=O)/C=C/c1ccc(C#N)cc1)=C\CC[C@@]1(C)O[C@@H]21` was 5.74. `C=C1C(=O)O[C@H]2[C@H]1CC/C(COC(=O)CCc1c(OC)cccc1OC)=C\CC[C@@]1(C)O[C@@H]21` had a pIC50 of 5.64.

With `C=C1C(=O)O[C@H]2[C@H]1CC/C(COC(=O)/C(=C/c1cc(OC)ccc1OC)c1ccc(C)cc1)=C\CC[C@@]1(C)O[C@@H]21`, the negative-log IC50 (pIC50) is 5.53. The same measure for `C=C1C(=O)O[C@H]2[C@H]1CC/C(COC(=O)/C=C/c1ccccc1F)=C\CC[C@@]1(C)O[C@@H]21`: 5.74; for `C=C1C(=O)O[C@H]2[C@H]1CC/C(COC(=O)/C=C/c1c(Cl)cccc1Cl)=C\CC[C@@]1(C)O[C@@H]21`: 5.80. The same measure for `C=C1C(=O)O[C@H]2[C@H]1CC/C(COC(=O)/C=C/c1c(OC)cc(OC)cc1OC)=C\CC[C@@]1(C)O[C@@H]21`: 5.96; for `C=C1C(=O)O[C@H]2[C@H]1CC/C(COC(=O)/C(C)=C/c1cc(OC)ccc1OC)=C\CC[C@@]1(C)O[C@@H]21`: 5.75; for `C=C1C(=O)O[C@H]2[C@H]1CC/C(COC(=O)/C=C/c1cc(OC)c(OC)cc1OC)=C\CC[C@@]1(C)O[C@@H]21`: 5.99. `C=C1C(=O)O[C@H]2[C@H]1CC/C(COC(=O)/C=C/c1ccc3ccccc3c1)=C\CC[C@@]1(C)O[C@@H]21` had a pIC50 of 5.83. Consider `C=C1C(=O)O[C@H]2[C@H]1CC/C(COC(=O)/C=C/c1cccc(C)c1)=C\CC[C@@]1(C)O[C@@H]21`, for which the pIC50 is 5.97. As to `C=C1C(=O)O[C@H]2[C@H]1CC/C(COC(=O)/C(=C/c1cc(OC)ccc1OC)CCC)=C\CC[C@@]1(C)O[C@@H]21`, the pIC50 is 5.12.

For the molecule `C=C1C(=O)O[C@H]2[C@H]1CC/C(COC(=O)/C(=C/c1cc(OC)ccc1OC)c1ccc(Br)cc1)=C\CC[C@@]1(C)O[C@@H]21`, the pIC50 was 5.70. `C=C1C(=O)O[C@H]2[C@H]1CC/C(COC(=O)CCc1cc(OC)ccc1OC)=C\CC[C@@]1(C)O[C@@H]21` gave a pIC50 of 5.73. On to `COC(=O)/C=C/c1c(OC)cccc1OC`, for which the negative logarithm of the IC50 (pIC50) is less than 4.70. In turn, `C=C1C(=O)O[C@H]2[C@H]1CC/C(COC(=O)/C=C/c1c(Br)cccc1Br)=C\CC[C@@]1(C)O[C@@H]21` gave a pIC50 of 5.82. `C=C1C(=O)O[C@H]2[C@H]1CC/C(COC(=O)/C=C/c1ccc([N+](=O)[O-])cc1)=C\CC[C@@]1(C)O[C@@H]21` gave a pIC50 of 5.71.

The molecule `COc1ccc(OC)c(/C=C/C(=O)OC/C2=C/CC[C@@]3(C)O[C@H]3[C@H]3OC(=O)[C@@H](C)[C@@H]3CC2)c1` showed a pIC50 of 5.17. The value for `C=C1C(=O)O[C@H]2[C@H]1CC/C(COC(=O)/C=C/c1ccc(O)cc1)=C\CC[C@@]1(C)O[C@@H]21` was 5.72; that for `C=C1C(=O)O[C@H]2[C@H]1CC/C(COC(=O)/C=C/c1ccc(O)c(OC)c1)=C\CC[C@@]1(C)O[C@@H]21` was 5.70. `C=C1C(=O)O[C@H]2[C@H]1CC/C(COC(=O)c1c(OC)cccc1OC)=C\CC[C@@]1(C)O[C@@H]21` had a pIC50 of 5.45. With `C=C1C(=O)O[C@H]2[C@H]1CC/C(COC(=O)/C=C/c1ccc(OC)cc1)=C\CC[C@@]1(C)O[C@@H]21`, the negative-log IC50 (pIC50) was 5.76. The same measure for `C=C1C(=O)O[C@H]2[C@H]1CC/C(COC(=O)/C=C/c1ccc(C(C)C)cc1)=C\CC[C@@]1(C)O[C@@H]21`: 5.88. The same measure for `C=C1C(=O)O[C@H]2[C@H]1CC/C(COC(=O)/C=C/c1ccc(Cl)cc1)=C\CC[C@@]1(C)O[C@@H]21`: 5.91; for `C=C1C(=O)O[C@H]2[C@H]1CC/C(COC(=O)/C=C/c1cccnc1)=C\CC[C@@]1(C)O[C@@H]21`: 5.49. With `C=C1C(=O)O[C@H]2[C@H]1CC/C(COC(=O)/C=C/c1ccc(C(F)(F)F)cc1)=C\CC[C@@]1(C)O[C@@H]21`, the negative-log IC50 (pIC50) is 5.60. The value for `C=C1C(=O)O[C@H]2[C@H]1CC/C(COC(=O)/C=C/c1cccs1)=C\CC[C@@]1(C)O[C@@H]21` was 5.74. `C=C1C(=O)O[C@H]2[C@H]1CC/C(COC(=O)/C=C/c1cc(OC)cc(OC)c1)=C\CC[C@@]1(C)O[C@@H]21` gave a negative logarithm of the IC50 (pIC50) of 5.69.

For the molecule `C=C1C(=O)O[C@H]2[C@H]1CC/C(COC(=O)/C=C/c1ccccc1Br)=C\CC[C@@]1(C)O[C@@H]21`, the pIC50 was 5.88. The same measure for `COC(=O)/C=C/c1cc(OC)ccc1OC`: less than 4.30; for `C=C1C(=O)O[C@H]2[C@H]1CC/C(COC(=O)/C(=C/c1cc(OC)ccc1OC)CC)=C\CC[C@@]1(C)O[C@@H]21`: 5.65; for `C=C1C(=O)O[C@H]2[C@H]1CC/C(COC(=O)/C=C/c1ccc3c(c1)OCO3)=C\CC[C@@]1(C)O[C@@H]21`: 5.74. The value for `C=C1C(=O)O[C@H]2[C@H]1CC/C(COC(=O)/C(=C/c1cc(OC)ccc1OC)c1ccc(Cl)cc1)=C\CC[C@@]1(C)O[C@@H]21` was 5.69; that for `C=C1C(=O)O[C@H]2[C@H]1CC/C(COC(=O)/C(=C/c1cc(OC)ccc1OC)c1ccccc1)=C\CC[C@@]1(C)O[C@@H]21` was 5.70. As for `C=C1C(=O)O[C@H]2[C@H]1CC/C(COC(=O)/C=C/c1ccc(OC(C)=O)cc1)=C\CC[C@@]1(C)O[C@@H]21`, the pIC50 is 5.94. The value for `C=C1C(=O)O[C@H]2[C@H]1CC/C(COC(=O)/C=C/c1ccc(F)cc1)=C\CC[C@@]1(C)O[C@@H]21` was 5.88; that for `COc1cccc(OC)c1/C=C/C(=O)OC/C1=C/CC[C@@]2(C)O[C@H]2[C@H]2OC(=O)[C@@H](C)[C@@H]2CC1` was 5.12; that for `C=C1C(=O)O[C@H]2[C@H]1CC/C(COC(=O)/C=C/c1ccc(C)cc1)=C\CC[C@@]1(C)O[C@@H]21` was 5.64. The value for `C=C1C(=O)O[C@H]2[C@H]1CC/C(COC(=O)/C=C/c1ccc(OCC)cc1)=C\CC[C@@]1(C)O[C@@H]21` was 5.80; that for `C=C1C(=O)O[C@H]2[C@H]1CC/C(COC(=O)/C(=C/c1cc(OC)ccc1OC)c1ccc(OC)cc1)=C\CC[C@@]1(C)O[C@@H]21` was 5.60; that for `C=C1C(=O)O[C@H]2[C@H]1CC/C(COC(=O)/C=C/c1ccccc1Cl)=C\CC[C@@]1(C)O[C@@H]21` was 5.85. The same measure for `C=C1C(=O)O[C@H]2[C@H]1CC/C(COC(=O)/C=C/c1cccc(F)c1)=C\CC[C@@]1(C)O[C@@H]21`: 5.76. The molecule `C=C1C(=O)O[C@H]2[C@H]1CC/C(COC(=O)/C=C/c1cccc(Cl)c1)=C\CC[C@@]1(C)O[C@@H]21` showed a negative logarithm of the IC50 (pIC50) of 5.75. Molecule `C=C1C(=O)O[C@H]2[C@H]1CC/C(COC(=O)/C=C/c1ccc(Br)cc1)=C\CC[C@@]1(C)O[C@@H]21` had a pIC50 of 5.99. `C=C1C(=O)O[C@H]2[C@H]1CC/C(COC(=O)/C=C/c1ccc(OC)c(OC)c1)=C\CC[C@@]1(C)O[C@@H]21` gave a negative logarithm of the IC50 (pIC50) of 5.71. The same measure for `C=C1C(=O)O[C@H]2[C@H]1CC/C(COC(=O)/C(=C/c1cc(OC)ccc1OC)c1ccc(C(F)(F)F)cc1)=C\CC[C@@]1(C)O[C@@H]21`: 5.70; for `C=C1C(=O)O[C@H]2[C@H]1CC/C(COC(=O)/C=C/c1ccc(OC)c(OC)c1OC)=C\CC[C@@]1(C)O[C@@H]21`: 5.75; for `C=C1C(=O)O[C@H]2[C@H]1CC/C(CO)=C\CC[C@@]1(C)O[C@@H]21`: 5.25. The molecule `C=C1C(=O)O[C@H]2[C@H]1CC/C(COC(=O)/C=C/c1cccc(OC)c1OC)=C\CC[C@@]1(C)O[C@@H]21` had a negative-log IC50 (pIC50) of 5.76. In turn, `C=C1C(=O)O[C@H]2[C@H]1CC/C(COC(=O)/C=C/c1cccc(OC)c1)=C\CC[C@@]1(C)O[C@@H]21` gave a negative logarithm of the IC50 (pIC50) of 5.74. The same measure for `C=C1C(=O)O[C@H]2[C@H]1CC/C(COC(=O)/C=C/c1ccco1)=C\CC[C@@]1(C)O[C@@H]21`: 5.65; for `C=C1C(=O)O[C@H]2[C@H]1CC/C(COC(=O)/C(=C/c1cc(OC)ccc1OC)c1ccc(F)cc1)=C\CC[C@@]1(C)O[C@@H]21`: 5.71.

The pIC50 is the negative decadic logarithm of the IC50, by convention in mol/L. Low readings indicate a large IC50, high ones a small IC50.
